{"source": "ChEMBL document CHEMBL1949600", "about": "“Lipophilic hydroxytyrosol esters: fatty acid conjugates for potential topical administration” (J Nat Prod, 2011)", "key": {"[1]": {"assay": "Percutaneous permeability through human SCE membrane in Franz diffusion cell after 12 hrs by UV-Vis spectrophotometry relative to hydroxytyrosol", "type": "ADME", "how_it_was_run": "(§1)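 Franz cells (0.75 cm² area, 4.75 mL receptor) with human stratum corneum/viable epidermis from fresh abdominal surgical skin, used within 24 h of removal. Non-occlusive, 36 ± 1 °C. Receptor sampled hourly up to 12 h, each sample replaced with fresh phase. UV-vis at each compound's λmax against calibration (0.5–25 μg/mL in EtOH). At least three cells, triplicate, mean ± SD.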"}, "[2]": {"assay": "Octanol-water partition coefficient, log Kow of the compound by HPLC analysis", "type": "physicochemical", "conditions": "read-out: log KOW", "how_it_was_run": "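Reversed-phase HPLC method for log Kow, calibrated with reference standards of known log Kow. Naphthalene (log Kow 3.3) was the most lipophilic standard. Compounds too lipophilic to be resolved were assigned a log Kow above 3.3.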"}, "[3]": {"assay": "Percutaneous permeability through human SCE membrane in Franz diffusion cell after 12 hrs by UV-Vis spectrophotometry", "type": "ADME", "how_it_was_run": "as §1"}}, "data": [{"smiles": "CCCCCCCC/C=C\\CCCCCCCC(=O)OCCc1ccc(O)c(O)c1", "values": [{"measurement": "fold change (FC)", "setting": "[1]", "value": 3.6}, {"measurement": "logP", "setting": "[2]", "value": "> 3.3"}]}, {"smiles": "CCCC(=O)OCCc1ccc(O)c(O)c1", "note": "[HYDROXYTYROSOL BUTANOATE]", "values": [{"measurement": "fold change (FC)", "setting": "[1]", "value": 1.8}, {"measurement": "logP", "setting": "[2]", "value": 1.64}]}, {"smiles": "OCCc1ccc(O)c(O)c1", "note": "[HYDROXYTYROSOL]", "values": [{"measurement": "logP", "setting": "[2]", "value": 0.809}]}, {"smiles": "CCCCCCCCCCCCCCCCCC(=O)OCCc1ccc(O)c(O)c1", "note": "[HYDROXYTYROSOL STERATE]", "values": [{"measurement": "fold change (FC)", "setting": "[1]", "value": 1.7}, {"measurement": "logP", "setting": "[2]", "value": "> 3.3"}]}, {"smiles": "CCCCCCCC/C=C/CCCCCCCC(=O)OCCc1ccc(O)c(O)c1", "values": [{"measurement": "logP", "setting": "[2]", "value": "> 3.3"}]}, {"smiles": "CCCCC/C=C\\C/C=C\\CCCCCCCC(=O)OCCc1ccc(O)c(O)c1", "values": [{"measurement": "fold change (FC)", "setting": "[1]", "value": 2.2}, {"measurement": "logP", "setting": "[2]", "value": "> 3.3"}, {"measurement": "permeability", "setting": "[3]", "value": 60.52, "unit": "%"}]}, {"smiles": "CCCCCCCCCC(=O)OCCc1ccc(O)c(O)c1", "note": "[HYDROXYTYROSOL DECANOATE]", "values": [{"measurement": "fold change (FC)", "setting": "[1]", "value": 2.2}, {"measurement": "logP", "setting": "[2]", "value": "> 3.3"}, {"measurement": "permeability", "setting": "[3]", "value": 64.18, "unit": "%"}]}, {"smiles": "CCCCCCCCCCCCCCCC(=O)OCCc1ccc(O)c(O)c1", "note": "[HYDROXYTYROSOL PALMITATE]", "values": [{"measurement": "fold change (FC)", "setting": "[1]", "value": 1.7}, {"measurement": "logP", "setting": "[2]", "value": "> 3.3"}]}]}
